The results in this text go back to ChEMBL document CHEMBL4513216, “Probing the Open Global Health Chemical Diversity Library for Multistage-Active Starting Points for Next-Generation Antimalarials” (ACS Infect Dis, 2020).

A short description of the data set: Toxicity liver stage against HepG2, at 10uM. The data set is classed as cell-based. Conditions: human, HepG2-A16-CD81EGFP cells; read-out: INHIBITION
Also noted: test concentration 10 uM, cell line HepG2-A16-CD81EGFP. The procedure, abridged: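 Uninfected HepG2-A16-CD81EGFP cells, 3 × 10^3 per well, 1536-well, plated on prespotted compound at 10 μM final, parasite-free screening media added to match infected plates; puromycin 10 μM positive, DMSO 0.5% negative; run in parallel with 48 h PbLuc assay at 37 °C, 5% CO2; viability by CellTiter-Glo luminescence, normalized to controls.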
As for `Cc1nc2c(Nc3cccc(C#N)c3)nc(N)nc2n1C`, the cytotoxicity at 10 µM is -1.87%. In the case of `COCCOc1ccc(CNc2cnc3ccccc3n2)cn1` it was 8.15%; in that of `CN1CCN(C(=O)c2cn(Cc3ccccc3)c3ncccc23)CC1`, -6.63%.

Consider `O=S(=O)(NCCC(O)c1cccs1)c1ccccc1Cl` (configuration not stated), for which the cytotoxicity at 10 µM amounted to 1.87%.

For the compound `CCOC(=O)Cc1csc(NC(=O)c2cc3n(n2)CCCO3)n1`, the cytotoxicity at 10 µM was -11.9%. For the compound `CC(C)(C)C(=O)NCCn1ccc(-c2ccccn2)n1`, the cytotoxicity at 10 µM was 6.47%. In the case of `O=C1NCCC12CN(CC1CC1)CC21CCNCC1` (configuration not stated), the cytotoxicity at 10 µM is -5.31%. As to `Cc1cccc(N2CC[C@@H]3[C@@H](CO[C@H]3CNC(=O)c3ccco3)C2)n1`, the cytotoxicity at 10 µM was -1.67%. In the case of `Cc1csc([C@@H]2C[C@@H]3CCN(C(=O)c4cnccn4)C[C@H]3O2)n1` it was 2.08%; in that of `O=C(c1cnc2ccc(F)cc2c1NCc1ccccn1)N1CCCC1`, 3%; in that of `Cc1c(C(=O)O)cnn1-c1ccc(-c2nc(C(C)C)no2)cn1`, -3.42%.

Consider `Cc1noc(C2CCCCN2C(=O)NC2CCCC2)n1` (configuration not stated), for which the cytotoxicity at 10 µM was 2.4%. Regarding `O=C1CC[C@H]2[C@H](CCN2C(=O)C2CCCO2)N1CCN1CCCC1` (some centres not stated), the cytotoxicity at 10 µM was -4.66%.

As to `CCOC(=O)c1sc(NC(=O)C(C)(C)C)c(C#N)c1C`, the cytotoxicity at 10 µM stood at 9.04%.

Regarding `Cc1nn(CCCNC(=O)C2CCN(S(C)(=O)=O)CC2)cc1Br`, the cytotoxicity at 10 µM is -7.24%. In the case of `CCN1C(=O)C(C)(C)c2cc(NC(=O)c3ccn(CC)n3)ccc21` it was 9.65%; in that of `Cn1nc(C(=O)NCc2ccccn2)c2c1CCS(=O)(=O)C2`, 7.21%. The value for `CCn1cc(S(=O)(=O)N2CCCC3(CC=CNC3=O)C2)c(C)n1` (configuration not stated) was -7.56%; that for `OCC(CO)N1CCC(c2nccnc2Nc2cnccn2)CC1` was -10.5%. In the case of `CC(=O)N1CCN([C@@H]2CN(C(=O)Cc3ccccc3C)C[C@H]2O)CC1` it was -6.94%; in that of `CN(C)c1cc(C2CCCN(S(=O)(=O)c3cn(C)cn3)C2)ccn1` (configuration not stated), -14.4%. In the case of `CC(C)(C)C(O)CN1CCN(Cc2cccc(C#N)c2)CC1` (configuration not stated), the cytotoxicity at 10 µM was 3.7%. Regarding `Cc1nnc(NCc2ccc(Br)cc2)o1`, the cytotoxicity at 10 µM was found to be 1.66%. The value for `Cc1nc2cc(F)cc(C(=O)N3CCN(CC(C)O)CC3)c2nc1C` (configuration not stated) was 4.5%; that for `OCCN1CCCCC1C1OCCO1` (configuration not stated) was 6.66%. The value for `Cc1cccc(C(=O)N(C)CC(=O)N2CCCC2)c1C` was -0.291%; that for `CC(c1ccc(S(N)(=O)=O)cc1)N(C)C(=O)c1ccccc1I` (configuration not stated) was -0.629%; that for `CC(C)(CNC(=O)Nc1cccc(-c2nccs2)c1)C(N)=O` was -10%. The value for `COc1c(CNC2CCN(CC(=O)NC3CC3)CC2)c(C)nn1C` was 7.76%; that for `CC(Nc1cccc2c1OCCO2)C(=O)NC(N)=O` (configuration not stated) was 2.76%. On to `c1cc(-c2noc(-c3cc(C4CC4)[nH]n3)n2)cc(N2CCCCC2)n1`, for which the cytotoxicity at 10 µM turned out to be 3.05%.

As for `CCn1c(C)nnc1CN(C)C1CCN(Cc2sc(C)nc2C)C1` (configuration not stated), the cytotoxicity at 10 µM was determined as 6.47%. Take `Cc1ccc(C(=O)NC2CCN(Cc3noc(C(C)(C)C)n3)CC2)s1`: the cytotoxicity at 10 µM was found to be 1.33%. In the case of `Cc1cccc(OCC(O)CNCc2c(C)nn(C)c2N(C)C)c1` (configuration not stated) it was -2.45%; in that of `Cc1cccc(-c2nc(CN3CC(n4nc(C)cc4C)C3)no2)c1`, 1.37%; in that of `O=C(c1cccc(-n2cnnn2)c1)N1CCC2(CC1)OCCO2`, -126%. In the case of `CC(C)(C)c1n[nH]c(C2CN(C(=O)c3cnc[nH]3)CCO2)n1` (configuration not stated) it was 0.152%; in that of `CC1CN(C(=O)Nc2cccc(CN3CCOC3=O)c2)CCO1` (configuration not stated), -7%. In the case of `COc1ccc(C2CCCN2S(=O)(=O)N(C)C)cc1` (configuration not stated) it was 5.08%. As for `Cc1ncsc1CCN1CCC(N(C)Cc2ncc(C(C)C)o2)C1` (configuration not stated), the cytotoxicity at 10 µM was -7.49%.

Take `Clc1ccc(NCc2nnc(C3CC3)o2)cc1Cl`: the cytotoxicity at 10 µM is -12.4%.

As for `Cc1cc(NC(=O)CN2CCCC(Cn3cncn3)C2)on1` (configuration not stated), the cytotoxicity at 10 µM was 1.68%.

As for `Cc1c(C(=O)NC2(C#N)CCCC2)nnn1-c1ccccc1Cl`, the cytotoxicity at 10 µM was -6.75%. In the case of `COCc1nc(CNc2cccc(-c3ncon3)c2)cs1` it was 1.22%; in that of `CCN(CCCNC(=O)c1cc2cccc(F)c2o1)S(C)(=O)=O`, 4.35%.

Regarding `CCCn1ccnc1SCCNS(=O)(=O)c1ccccc1`, the cytotoxicity at 10 µM was -12.8%. In the case of `O=S(=O)(CCCNCCn1cccn1)c1ccccc1` it was 5.96%; in that of `OC(COc1ccccc1Br)COC1CCOCC1` (configuration not stated), -8%; in that of `CC(C(=O)N(C)C)S(=O)(=O)c1cc2c(cc1Cl)OCCO2` (configuration not stated), 7.71%. The value for `Cc1nn(C)c(C)c1C1CCCN1c1ncnc2[nH]ccc12` (configuration not stated) was 3.45%; that for `CC(C)c1nsc(N2CCn3c(nnc3C(F)(F)F)C2)n1` was 5.83%; that for `COc1ccc(CCC(=O)N(C(C)C)C2CCOCC2)cc1` was -11.8%. The value for `Cc1cc(CN2CCN(S(=O)(=O)c3c(C)c(Cl)cc(C)c3Cl)CC2)on1` was -8.87%. As for `CC(CO)(NC(=O)Nc1nncs1)C1CCCCC1` (configuration not stated), the cytotoxicity at 10 µM came out at 4.17%. In the case of `CC(O)CNc1nc(-c2cccnc2)nc2c1CCC2` (configuration not stated) it was 9.8%; in that of `COCC1CN(C(=O)Nc2cc(Cl)cc(Cl)c2)CCO1` (configuration not stated), -4.44%; in that of `CCC(C)CN(C)C(=O)NCc1ccccc1-n1cccn1` (configuration not stated), 8.75%. In the case of `CC(C)c1n[nH]c(C2CN(C(=O)CCCn3cccn3)CCO2)n1` (configuration not stated) it was -7.85%; in that of `O=C(NCC1CC1)C1CSCN1S(=O)(=O)c1cccc(F)c1` (configuration not stated), -14.3%. The value for `Cc1cc(C)n(CC2CN(Cc3cccc(C(N)=O)c3)CCO2)n1` (configuration not stated) was -4.97%; that for `CN(CCc1cn[nH]c1)C(=O)C1CC(=O)N(Cc2ccccn2)C1` (configuration not stated) was -6.47%; that for `NC(=O)CN1CCC(C(=O)NCc2ccc3c(c2)OCCCO3)CC1` was -6.42%. As for `COc1ccc2c(c1)OCC(Cc1cc(N3CCCC3)cnn1)C2` (configuration not stated), the cytotoxicity at 10 µM is -18.1%.

For the compound `CCc1ccc(CN2CCCC(c3nn(C)c(=O)n3CC)C2)nc1` (configuration not stated), the cytotoxicity at 10 µM was found to be 1.93%. The value for `O=c1n(CC2COCCO2)nc(CC2CCNCC2)n1-c1ccccc1` (configuration not stated) was -3.41%.

Take `CCn1c(-c2ccccc2)nn(CC(=O)NCCc2ccc(C)s2)c1=O`: the cytotoxicity at 10 µM came out at 7.69%.

Consider `Cc1nn(CC(=O)NCCc2ccncc2)c(=O)n1Cc1ccccc1`, for which the cytotoxicity at 10 µM is 18.5%. Take `COCCOCC(=O)N1CCCC(c2ncc[nH]2)C1` (configuration not stated): the cytotoxicity at 10 µM was -4.59%. In the case of `COc1ccc(NC(=O)CCC2CCCN(S(=O)(=O)C3CC3)C2)c(C)c1` (configuration not stated) it was -3.41%; in that of `CSCCCN1CCc2nc(N(C)C)nc(N3CCC(O)CC3)c2C1`, -4.67%.

Turning to `Nc1nnc(CCCNc2ncnc3c2CCN(C(=O)C2CC2)C3)s1`, the cytotoxicity at 10 µM is -3.94%. On to `CN(Cc1ccccc1CN1CCCC1)c1ncnc2[nH]ccc12`, for which the cytotoxicity at 10 µM was 8.53%. In the case of `CCCNc1ncc(CN2CCOC(Cc3cccc(F)c3)C2)cn1` (configuration not stated) it was -8.65%; in that of `O=S(=O)(c1ccc(-c2nc3c([nH]2)CCNC3)cc1)N1CCCC1`, -2.09%. In the case of `Cc1cc(CC(=O)N2CCN(CC(C)C)[C@@H]3CS(=O)(=O)C[C@@H]32)ccc1F` it was -2.22%. On to `Cn1ccnc1-c1ccc(NCC2COCCO2)nn1` (configuration not stated), for which the cytotoxicity at 10 µM was found to be 9.3%. The value for `COc1cccc2c1OCC(CNC(=O)COCC(F)(F)C(F)F)C2` (configuration not stated) was -134%; that for `CCOC(=O)N1CCN(CC(=O)Nc2nnc(CC)s2)CC1` was -8.94%; that for `COc1ccccc1[C@@H]1CN(CC(=O)N2CCCCC2)C[C@H]1C(=O)O` was -2.82%.

As to `CS(=O)(=O)N1CCC(c2nnc(Cn3ccnc3)n2C2CC2)CC1`, the cytotoxicity at 10 µM was -1.24%. For the compound `CCCN(CC)c1cc(C2CCNCC2)nc(C)n1`, the cytotoxicity at 10 µM was -7.33%. In the case of `CC(=O)N1CCc2c(nc(-c3ccccn3)nc2N(C)CC(O)CO)C1` (configuration not stated) it was -12.2%; in that of `CCC(N)c1ccccc1OCC(=O)N1CCCC1` (configuration not stated), -5.16%. The value for `CC(C(=O)NCCOc1ccc(F)cc1)n1cncn1` (configuration not stated) was -1.46%; that for `Cc1cc(CN2CCN(C(=O)NCc3cccs3)CC2)no1` was -11.6%; that for `Cc1cnn(CC2CCCCN2C(=O)c2n[nH]c3ccccc23)c1` (configuration not stated) was -8.25%. With `Cc1cnn(C2CCCN(C(=O)c3cn(-c4ccccc4)nc3C)C2)c1` (configuration not stated), the cytotoxicity at 10 µM was -5.46%. In the case of `Cc1nn(C)c(N(C)C)c1CNCc1ccnc(N2CCCC2)c1` it was -11.4%; in that of `Cc1cnc(CN(C)C2CCN(Cc3nnc(C4CC4)o3)C2)o1` (configuration not stated), 5.25%.

Regarding `O=C(CCCOc1cccc(F)c1)N1CCCC(n2cccn2)C1` (configuration not stated), the cytotoxicity at 10 µM is -16%.

Regarding `CN1N=C(C(=O)Nc2cc(F)ccc2OCC2CCCO2)CCC1=O` (configuration not stated), the cytotoxicity at 10 µM was -8%.

`CC(=O)Nc1nc(C(=O)NC(C)c2ccc(F)cc2)cs1` (configuration not stated): the cytotoxicity at 10 µM was -0.168%. The value for `O=C(NCCN1CCCC1)c1nc2c(o1)CN(C(=O)c1cccnc1)C2` was -1.08%; that for `Cn1cc(CN2CCC[C@]3(C(=O)O)CN(c4ncccn4)C[C@@H]3C2)cn1` was 4.89%.

As to `CN1CCc2c(sc3c2C(=O)NC(C=Cc2ccccc2)N3)C1` (configuration not stated), the cytotoxicity at 10 µM was determined as 6.33%. In the case of `O=C(N1CCOCC1)N1C[C@@H]2CC[C@H]1CN(C1Cc3ccccc3C1)C2` it was -4.55%. In the case of `COCCOCC1(CNCc2ccc(F)cc2)C[C@@H](O)[C@@H](O)C1` (some centres not stated) it was -3.1%.
